The values that follow come from ChEMBL document CHEMBL1144320, “Structure-activity relations of azafluorenone and azaanthraquinone as antimicrobial compounds” (2005).

In brackets after ≈: the same amount, converted by molar mass. A value given as a limit tells only on which side of the number the result lay.

Holding throughout (assay type): functional
In experiment [1] the test system is Mucor mucedo. As to the kind of experiment: Minimum inhibitory concentration against Mucor mucedo. An outline of the steps: (§1)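 Strains: S. cerevisiae IFO 0203, S. pombe IFO 0342, C. utilis OUT 6020, R. rubra IFO 0001, A. niger ATCC 6275, P. chrysogenum IFO 4626, R. chinensis IFO 4768, M. mucedo IFO 7684.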
For experiment [2], the system named is Aspergillus niger. As to the kind of experiment: Minimum inhibitory concentration against Aspergillus niger. Put shortly:
as §1

In experiment [3] the test system is Saccharomyces cerevisiae. As to the kind of experiment: Minimum inhibitory concentration against Saccharomyces cerevisiae. Put shortly: as §1
Experiment [4] deals with Cyberlindnera jadinii. As to the kind of experiment: Minimum inhibitory concentration against Candida utilis. Conditions: Williopsis jadinii. Put shortly:
as §1

Experiment [5] can be described thus: Minimum inhibitory concentration against Penicillium chrysogenum. An outline of the steps:
as §1

Experiment [6] deals with Bacillus subtilis. As to the kind of experiment: Minimum inhibitory concentration against Bacillus subtilis. Put shortly:
(§2)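 MIC by 2-fold broth dilution in peptone medium containing compound; bacteria grown in test tubes at 37 °C for 2 days. Strains: S. aureus NCTC 8530, B. subtilis IFO 3007, E. coli IFO 3545, P. vulgaris IFO 3851, P. aeruginosa IFO 3080.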

The subject of experiment [7] is Proteus vulgaris. As to the kind of experiment: Minimum inhibitory concentration against Proteus vulgaris. Put shortly: as §2
The subject of experiment [8] is Schizosaccharomyces pombe. As to the kind of experiment: Minimum inhibitory concentration against Schizosaccharomyces pombe. An outline of the steps:
as §1

Experiment [9] relates to Staphylococcus aureus. As to the kind of experiment: Minimum inhibitory concentration against Staphylococcus aureus. An outline of the steps: as §2
The subject of experiment [10] is Pseudomonas aeruginosa. Briefly: Minimum inhibitory concentration against Pseudomonas aeruginosa. An outline of the steps: as §2
The subject of experiment [11] is Escherichia coli. As to the kind of experiment: Minimum inhibitory concentration against Escherichia coli. An outline of the steps:
as §2

Experiment [12] deals with Rhodotorula mucilaginosa. As to the kind of experiment: Minimum inhibitory concentration against Rhodotorula rubra. Put shortly: as §1
The subject of experiment [13] is Rhizopus microsporus var. chinensis. As to the kind of experiment: Minimum inhibitory concentration against Rhizopus chinensis. An outline of the steps:
as §1

Consider `COc1cccc2c1C(=O)c1ccncc1C2=O`, for which the MIC – broadly, the least concentration at which growth counts as inhibited – worked out at 12.5 mg/L (≈ 52.3 µM) in [1]; 12.5 mg/L (≈ 52.3 µM) in [2]; 25 mg/L (≈ 105 µM) in experiment [3]; 25 mg/L (≈ 105 µM) in experiment [4]; 12.5 mg/L (≈ 52.3 µM) in [5]; 6.25 mg/L (≈ 26.1 µM) in [6]. For the same molecule, the MIC in experiment [7] was 50 mg/L (≈ 209 µM); in experiment [8], 1.56 mg/L (≈ 6.52 µM); in [9] it was 12.5 mg/L (≈ 52.3 µM); in experiment [10], 6.25 mg/L (≈ 26.1 µM); in experiment [11], more than 100 mg/L; in experiment [12] it was 12.5 mg/L (≈ 52.3 µM). This molecule also yielded an MIC in experiment [13] of 25 mg/L (≈ 105 µM).

Take `Cc1ccnc2c1C(=O)c1cccc(O)c1C2=O`: the MIC was 50 mg/L (≈ 209 µM) in experiment [1]; more than 100 mg/L in experiment [2]; 100 mg/L (≈ 418 µM) in experiment [3]; 50 mg/L (≈ 209 µM) in experiment [4]; 25 mg/L (≈ 105 µM) in experiment [5]; 12.5 mg/L (≈ 52.3 µM) in experiment [6]. For the same molecule, the MIC in [7] was 50 mg/L (≈ 209 µM); in [8], 12.5 mg/L (≈ 52.3 µM); in [9], 12.5 mg/L (≈ 52.3 µM); in experiment [10] it was 25 mg/L (≈ 105 µM); in experiment [11], more than 100 mg/L; in experiment [12], 50 mg/L (≈ 209 µM). In addition, the MIC in experiment [13] was more than 100 mg/L.

`O=C1c2cnccc2C(=O)c2sccc21`: the MIC worked out at 3.13 mg/L (≈ 14.5 µM) in experiment [1]; 0.78 mg/L (≈ 3.62 µM) in experiment [2]; 1.56 mg/L (≈ 7.25 µM) in experiment [3]; 3.13 mg/L (≈ 14.5 µM) in [4]; 0.78 mg/L (≈ 3.62 µM) in experiment [5]; 6.25 mg/L (≈ 29 µM) in [6]. In addition, the minimum inhibitory concentration (MIC) in [7] worked out at 50 mg/L (≈ 232 µM); in experiment [8] it was 0.39 mg/L (≈ 1.81 µM); in [9], 1.56 mg/L (≈ 7.25 µM); in experiment [10], 1.56 mg/L (≈ 7.25 µM); in experiment [11] it was 100 mg/L (≈ 465 µM); in [12], 1.56 mg/L (≈ 7.25 µM). Also, the MIC in experiment [13] was found to be 6.25 mg/L (≈ 29 µM).

For `Cc1cnc2c(c1)C(=O)c1cccc(O)c1C2=O`, the minimum inhibitory concentration (MIC) in [1] is 25 mg/L (≈ 105 µM); in [2], more than 100 mg/L; in [3], 100 mg/L (≈ 418 µM); in [4] it was 25 mg/L (≈ 105 µM); in [5], 25 mg/L (≈ 105 µM); in [6], 6.25 mg/L (≈ 26.1 µM). Further, the MIC is 100 mg/L (≈ 418 µM) in experiment [7]; 12.5 mg/L (≈ 52.3 µM) in experiment [8]; 12.5 mg/L (≈ 52.3 µM) in experiment [9]; 25 mg/L (≈ 105 µM) in experiment [10]; more than 100 mg/L in experiment [11]; 50 mg/L (≈ 209 µM) in experiment [12]. Further, the MIC in [13] was more than 100 mg/L.

For `O=C1c2ccccc2C(=O)c2cnccc21`, the minimum inhibitory concentration (MIC) came to 6.25 mg/L (≈ 29.9 µM) in [1]; 12.5 mg/L (≈ 59.8 µM) in experiment [2]; 12.5 mg/L (≈ 59.8 µM) in experiment [3]; 12.5 mg/L (≈ 59.8 µM) in experiment [4]; 3.13 mg/L (≈ 15 µM) in [5]; 3.13 mg/L (≈ 15 µM) in [6]. Also, the MIC is 50 mg/L (≈ 239 µM) in experiment [7]; 3.13 mg/L (≈ 15 µM) in [8]; 6.25 mg/L (≈ 29.9 µM) in [9]; 6.25 mg/L (≈ 29.9 µM) in experiment [10]; more than 100 mg/L in [11]; 6.25 mg/L (≈ 29.9 µM) in experiment [12]. Besides, in [13], the minimal inhibitory concentration (MIC) was 12.5 mg/L (≈ 59.8 µM).

As for `Cc1ccnc2c1C(=O)c1ccccc1-2` [ONYCHINE], the MIC in experiment [1] is more than 100 mg/L; in experiment [2], 100 mg/L (≈ 512 µM); in experiment [3], 100 mg/L (≈ 512 µM); in [4], 100 mg/L (≈ 512 µM); in experiment [5], 50 mg/L (≈ 256 µM); in [6], 100 mg/L (≈ 512 µM). Moreover, the minimum inhibitory concentration (MIC) was 100 mg/L (≈ 512 µM) in [7]; 50 mg/L (≈ 256 µM) in [8]; more than 100 mg/L in experiment [9]; 100 mg/L (≈ 512 µM) in experiment [10]; more than 100 mg/L in experiment [11]; 100 mg/L (≈ 512 µM) in experiment [12]. In experiment [13], this molecule had a minimum inhibitory concentration (MIC) of more than 100 mg/L.

Take `Cc1ccnc2c1C(=O)c1ccccc1C2=O` [CLEISTOPHOLINE]: the MIC in experiment [1] is 50 mg/L (≈ 224 µM); in experiment [2], 100 mg/L (≈ 448 µM); in [3] it was 100 mg/L (≈ 448 µM); in experiment [4], 50 mg/L (≈ 224 µM); in experiment [5], 50 mg/L (≈ 224 µM); in experiment [6], 25 mg/L (≈ 112 µM). Besides, the MIC in experiment [7] is 50 mg/L (≈ 224 µM); in experiment [8] it was 25 mg/L (≈ 112 µM); in experiment [9], 25 mg/L (≈ 112 µM); in experiment [10] it was 50 mg/L (≈ 224 µM); in experiment [11] it was more than 100 mg/L; in [12], 50 mg/L (≈ 224 µM). This molecule yielded an MIC in [13] of more than 100 mg/L.

Consider `COc1cccc2c1C(=O)c1cnccc1C2=O`, for which the minimal inhibitory concentration (MIC) stood at 25 mg/L (≈ 105 µM) in experiment [1]; 12.5 mg/L (≈ 52.3 µM) in [2]; 25 mg/L (≈ 105 µM) in experiment [3]; 25 mg/L (≈ 105 µM) in experiment [4]; 12.5 mg/L (≈ 52.3 µM) in experiment [5]; 3.13 mg/L (≈ 13.1 µM) in experiment [6]. For the same molecule, the minimum inhibitory concentration (MIC) in [7] was 50 mg/L (≈ 209 µM); in experiment [8] it was 3.13 mg/L (≈ 13.1 µM); in experiment [9] it was 12.5 mg/L (≈ 52.3 µM); in [10], 6.25 mg/L (≈ 26.1 µM); in experiment [11], more than 100 mg/L; in experiment [12] it was 6.25 mg/L (≈ 26.1 µM). The lowest concentration to inhibit growth in experiment [13] (MIC) was 25 mg/L (≈ 105 µM).

Regarding `Cc1ccnc2c1-c1ccccc1C2=O`, the MIC in experiment [1] was 100 mg/L (≈ 512 µM); in experiment [2] it was 100 mg/L (≈ 512 µM); in [3] it was more than 100 mg/L; in [4], 100 mg/L (≈ 512 µM); in experiment [5] it was 50 mg/L (≈ 256 µM); in experiment [6], 50 mg/L (≈ 256 µM). The MIC in experiment [7] was 100 mg/L (≈ 512 µM); in [8] it was 100 mg/L (≈ 512 µM); in [9], 100 mg/L (≈ 512 µM); in [10] it was 50 mg/L (≈ 256 µM); in [11] it was more than 100 mg/L; in experiment [12], 100 mg/L (≈ 512 µM). The molecule also had an MIC in experiment [13] of more than 100 mg/L.

In the case of `O=C1c2cnccc2C(=O)c2c(O)cccc21`, the minimum inhibitory concentration (MIC) in [1] was determined as 6.25 mg/L (≈ 27.8 µM); in experiment [2], 3.13 mg/L (≈ 13.9 µM); in experiment [3] it was 3.13 mg/L (≈ 13.9 µM); in experiment [4], 6.25 mg/L (≈ 27.8 µM); in experiment [5] it was 1.56 mg/L (≈ 6.93 µM); in experiment [6] it was 3.13 mg/L (≈ 13.9 µM). Besides, the minimum inhibitory concentration (MIC) is 25 mg/L (≈ 111 µM) in experiment [7]; 0.2 mg/L (≈ 0.888 µM) in [8]; 1.56 mg/L (≈ 6.93 µM) in experiment [9]; 3.13 mg/L (≈ 13.9 µM) in experiment [10]; more than 100 mg/L in [11]; 3.13 mg/L (≈ 13.9 µM) in experiment [12]. In [13], this molecule gave an MIC of 6.25 mg/L (≈ 27.8 µM).

For the molecule `O=C1c2ccncc2C(=O)c2c(O)cccc21`, the MIC came out at 3.13 mg/L (≈ 13.9 µM) in experiment [1]; 3.13 mg/L (≈ 13.9 µM) in experiment [2]; 3.13 mg/L (≈ 13.9 µM) in experiment [3]; 12.5 mg/L (≈ 55.5 µM) in experiment [4]; 1.56 mg/L (≈ 6.93 µM) in [5]; 3.13 mg/L (≈ 13.9 µM) in experiment [6]. For the same molecule, the MIC in experiment [7] was 25 mg/L (≈ 111 µM); in experiment [8], 0.78 mg/L (≈ 3.46 µM); in experiment [9], 1.56 mg/L (≈ 6.93 µM); in experiment [10], 3.13 mg/L (≈ 13.9 µM); in [11], more than 100 mg/L; in [12] it was 3.13 mg/L (≈ 13.9 µM). The molecule also returned an MIC in [13] of 12.5 mg/L (≈ 55.5 µM).

Take `Cc1ccnc2c1C(=O)c1c(O)ccc(O)c1C2=O`: the MIC amounted to 12.5 mg/L (≈ 49 µM) in [1]; 50 mg/L (≈ 196 µM) in experiment [2]; 12.5 mg/L (≈ 49 µM) in experiment [3]; 12.5 mg/L (≈ 49 µM) in [4]; 6.25 mg/L (≈ 24.5 µM) in [5]; 6.25 mg/L (≈ 24.5 µM) in experiment [6]. Further, the minimal inhibitory concentration (MIC) in experiment [7] is 100 mg/L (≈ 392 µM); in [8] it was 6.25 mg/L (≈ 24.5 µM); in [9], 12.5 mg/L (≈ 49 µM); in experiment [10], 12.5 mg/L (≈ 49 µM); in [11] it was more than 100 mg/L; in [12], 12.5 mg/L (≈ 49 µM). The same molecule showed an MIC in [13] of 12.5 mg/L (≈ 49 µM).
